Laboratory results from ChEMBL document CHEMBL4270565, “Design, synthesis and antimicrobial evaluation of propylene-tethered ciprofloxacin-isatin hybrids” (Eur J Med Chem, 2018).
In brackets after ≈: the same amount, converted by molar mass.

Assays:
[1] = tested on: Staphylococcus epidermidis; assay: Antibacterial activity against methicillin-sensitive Staphylococcus epidermidis ATCC 12228 after 18 to 24 hrs by two-fold serial dilution method; assay type: functional
How it was run: (§1)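 Agar two-fold dilution MIC. Compounds were dissolved in 0.1 N NaOH and water, then serially diluted in melted Mueller-Hinton agar, with top concentrations starting at 128. Plates were inoculated at about 10 cfu and incubated at 35 °C for 18–24 h. MIC was taken as the lowest concentration giving 90% inhibition of growth.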

[2] = tested on: Staphylococcus epidermidis; assay: Antibacterial activity against methicillin-resistant Staphylococcus epidermidis 13-3 after 18 to 24 hrs by two-fold serial dilution method; assay type: functional
How it was run: (§2)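 Agar two-fold serial dilution in Mueller-Hinton agar. Strains came from the Chinese Center for Disease Control and Prevention. Compounds were dissolved in 0.1 N NaOH and water, then diluted in melted agar to final levels stepping down from 128. Plates were inoculated with bacterial cfu and incubated at 35 C for 18–24 h. MIC is the lowest concentration giving 90% growth inhibition.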

Staphylococcus aureus [3] = assay: Antibacterial activity against methicillin-sensitive Staphylococcus aureus ATCC 29213 after 18 to 24 hrs by two-fold serial dilution method; assay type: functional; how it was run: as §2
Staphylococcus aureus [4] = assay: Antibacterial activity against methicillin-resistant Staphylococcus aureus ATCC 33591 after 18 to 24 hrs by two-fold serial dilution method; assay type: functional; how it was run: as §2
Enterococcus faecalis [5] = assay: Antibacterial activity against Enterococcus faecalis ATCC 29212 after 18 to 24 hrs by two-fold serial dilution method; assay type: functional; how it was run: as §1
Enterococcus faecalis [6] = assay: Antibacterial activity against Enterococcus faecalis ATCC 51299 after 18 to 24 hrs by two-fold serial dilution method; assay type: functional; how it was run: as §1
Enterococcus faecium [7] = assay: Antibacterial activity against Enterococcus faecium ATCC 700221 after 18 to 24 hrs by two-fold serial dilution method; assay type: functional; how it was run: as §1
Enterococcus faecium [8] = assay: Antibacterial activity against Enterococcus faecium 13-7 after 18 to 24 hrs by two-fold serial dilution method; assay type: functional; how it was run: as §1
Escherichia coli [9] = assay: Antibacterial activity against extended-spectrum beta-lactamase deficient Escherichia coli ATCC 25922 after 18 to 24 hrs by two-fold serial dilution method; assay type: functional; how it was run: as §1
Escherichia coli [10] = assay: Antibacterial activity against extended-spectrum beta-lactamase harboring Escherichia coli ATCC 35218 after 18 to 24 hrs by two-fold serial dilution method; assay type: functional; how it was run: as §2
Klebsiella pneumoniae [11] = assay: Antibacterial activity against extended-spectrum beta-lactamase harboring Klebsiella pneumoniae ATCC 700603 after 18 to 24 hrs by two-fold serial dilution method; assay type: functional; how it was run: as §2
Klebsiella pneumoniae [12] = assay: Antibacterial activity against extended-spectrum beta-lactamase deficient Klebsiella pneumoniae 15-2 after 18 to 24 hrs by two-fold serial dilution method; assay type: functional; how it was run: as §1
Pseudomonas aeruginosa = assay: Antibacterial activity against Pseudomonas aeruginosa ATCC 27853 after 18 to 24 hrs by two-fold serial dilution method; assay type: functional; how it was run: as §1
[13] = tested on: Acinetobacter calcoaceticus; assay: Antibacterial activity against Acinetobacter calcoaceticus ATCC 19606 after 18 to 24 hrs by two-fold serial dilution method; assay type: functional; how it was run: as §1
Enterobacter cloacae = assay: Antibacterial activity against Enterobacter cloacae ATCC 43560 after 18 to 24 hrs by two-fold serial dilution method; assay type: functional
Klebsiella aerogenes = assay: Antibacterial activity against Enterobacter aerogenes ATCC 13048 after 18 to 24 hrs by two-fold serial dilution method; assay type: functional; how it was run: as §1
Serratia marcescens = assay: Antibacterial activity against Serratia marcescens ATCC 21074 after 18 to 24 hrs by two-fold serial dilution method; assay type: functional; how it was run: as §1
Morganella morganii = assay: Antibacterial activity against Morganella morganii ATCC 25830 after 18 to 24 hrs by two-fold serial dilution method; assay type: functional; how it was run: as §1
Providencia rettgeri = assay: Antibacterial activity against Providencia rettgeri ATCC 31052 after 18 to 24 hrs by two-fold serial dilution method; assay type: functional; how it was run: as §1
Proteus vulgaris = assay: Antibacterial activity against Proteus vulgaris ATCC 29905 after 18 to 24 hrs by two-fold serial dilution method; assay type: functional; how it was run: as §1
Proteus mirabilis = assay: Antibacterial activity against Proteus mirabilis 13-1 after 18 to 24 hrs by two-fold serial dilution method; assay type: functional; how it was run: as §1
[14] = tested on: Stenotrophomonas maltophilia; assay: Antibacterial activity against Stenotrophomonas maltophilia ATCC 13636 after 18 to 24 hrs by two-fold serial dilution method; assay type: functional; how it was run: as §1
Citrobacter freundii = assay: Antibacterial activity against extended-spectrum beta-lactamase harboring Citrobacter freundii ATCC 43864 after 18 to 24 hrs by two-fold serial dilution method; assay type: functional; how it was run: as §2
[15] = tested on: Mycobacterium tuberculosis; assay: Antimycobacterial activity against Mycobacterium tuberculosis H37Rv after 7 days; assay type: functional; conditions: 168 h
How it was run: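 Rapid direct susceptibility test in 48-well plates. Two-fold dilutions of compound from DMSO stocks were mixed with an equal volume of bacterial suspension. Medium-only wells served as growth controls and water-only wells as no-growth controls. Plates were sealed and held at 37 C in a humid box, and controls were checked at 3 days. MIC (90% growth inhibition) was read visually by high-magnification observation of the cells and re-read at 7 days.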

[16] = Cytotoxicity against African green monkey Vero cells assessed as reduction in cell viability after 72 hrs by MTT assay; assay type: cell-based; conditions: chlorocebus sabaeus
How it was run: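 VERO cells were kept in MEM with Earle's salts and 10% FBS at 37 °C, 5% CO2. They were seeded in 96-well plates and allowed to recover for 24 h. Cells were then exposed to compounds in DMSO over a series from 1000 down to 4 for 72 h. Viability was read by MTT, and CC50 was calculated by Bliss analysis.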

Structure (SMILES) | MIC90 [1] [µg/mL] | MIC90 [2] [µg/mL] | MIC90 (Staphylococcus aureus [3]) [µg/mL] | MIC90 (Staphylococcus aureus [4]) [µg/mL] | MIC90 (Enterococcus faecalis [5]) [µg/mL] | MIC90 (Enterococcus faecalis [6]) [µg/mL] | MIC90 (Enterococcus faecium [7]) [µg/mL] | MIC90 (Enterococcus faecium [8]) [µg/mL] | MIC90 (Escherichia coli [9]) [µg/mL] | MIC90 (Escherichia coli [10]) [µg/mL] | MIC90 (Klebsiella pneumoniae [11]) [µg/mL] | MIC90 (Klebsiella pneumoniae [12]) [µg/mL] | MIC90 (Pseudomonas aeruginosa) [µg/mL] | MIC90 [13] [µg/mL] | MIC90 (Enterobacter cloacae) [µg/mL] | MIC90 (Klebsiella aerogenes) [µg/mL] | MIC90 (Serratia marcescens) [µg/mL] | MIC90 (Morganella morganii) [µg/mL] | MIC90 (Providencia rettgeri) [µg/mL] | MIC90 (Proteus vulgaris) [µg/mL] | further results
Cc1ccc2c(c1)C(=O)C(=O)N2CCCOC(=O)c1cn(C2CC2)c2cc(N3CCN(CCCN4C(=O)C(=O)c5cc(C)ccc54)CC3)c(F)cc2c1=O | 32 (≈ 43.6 µM) | 128 (≈ 174 µM) | 64 (≈ 87.2 µM) | > 128 | 64 (≈ 87.2 µM) | > 128 | 128 (≈ 174 µM) | > 128 | 8 (≈ 10.9 µM) | 8 (≈ 10.9 µM) | 64 (≈ 87.2 µM) | 64 (≈ 87.2 µM) | 128 (≈ 174 µM) | 64 (≈ 87.2 µM) | 32 (≈ 43.6 µM) | 128 (≈ 174 µM) | > 128 | 64 (≈ 87.2 µM) | 128 (≈ 174 µM) | 64 (≈ 87.2 µM) | MIC90 (Proteus mirabilis): 64 µg/mL (≈ 87.2 µM); MIC90 [14]: 128 µg/mL (≈ 174 µM); MIC90 (Citrobacter freundii): 64 µg/mL (≈ 87.2 µM); MIC90 [15]: 50 µg/mL (≈ 68.1 µM); CC50 at 72 h [16]: 64 µg/mL (≈ 87.2 µM)
O=C1C(=O)N(CCCN2CCN(c3cc4c(cc3F)c(=O)c(C(=O)O)cn4C3CC3)CC2)c2ccccc21 | 0.25 (≈ 0.482 µM) | 4 (≈ 7.71 µM) | 0.25 (≈ 0.482 µM) | 0.25 (≈ 0.482 µM) | 1 (≈ 1.93 µM) | 1 (≈ 1.93 µM) | 8 (≈ 15.4 µM) | 64 (≈ 123 µM) | ≤ 0.03 | ≤ 0.03 | 1 (≈ 1.93 µM) | 0.125 (≈ 0.241 µM) | 1 (≈ 1.93 µM) | 1 (≈ 1.93 µM) | 0.03 (≈ 0.0579 µM) | ≤ 0.03 | 0.25 (≈ 0.482 µM) | ≤ 0.03 | 0.03 (≈ 0.0579 µM) | ≤ 0.03 | MIC90 (Proteus mirabilis): ≤ 0.03 µg/mL; MIC90 [14]: 0.125 µg/mL (≈ 0.241 µM); MIC90 (Citrobacter freundii): ≤ 0.03 µg/mL; MIC90 [15]: 0.2 µg/mL (≈ 0.386 µM); CC50 at 72 h [16]: 128 µg/mL (≈ 247 µM)
CO/N=C1\C(=O)N(CCCN2CCN(c3cc4c(cc3F)c(=O)c(C(=O)OCCCN3C(=O)/C(=N/OC)c5cc(C)ccc53)cn4C3CC3)CC2)c2ccc(C)cc21 | 16 (≈ 20.2 µM) | 64 (≈ 80.8 µM) | 32 (≈ 40.4 µM) | 32 (≈ 40.4 µM) | 32 (≈ 40.4 µM) | 128 (≈ 162 µM) | 128 (≈ 162 µM) | > 128 | 8 (≈ 10.1 µM) | 16 (≈ 20.2 µM) | 32 (≈ 40.4 µM) | 16 (≈ 20.2 µM) | 32 (≈ 40.4 µM) | 64 (≈ 80.8 µM) | 16 (≈ 20.2 µM) | 32 (≈ 40.4 µM) | 32 (≈ 40.4 µM) | 64 (≈ 80.8 µM) | 32 (≈ 40.4 µM) | 32 (≈ 40.4 µM) | MIC90 (Proteus mirabilis): 64 µg/mL (≈ 80.8 µM); MIC90 [14]: 64 µg/mL (≈ 80.8 µM); MIC90 (Citrobacter freundii): 32 µg/mL (≈ 40.4 µM); MIC90 [15]: 25 µg/mL (≈ 31.6 µM); CC50 at 72 h [16]: 16 µg/mL (≈ 20.2 µM)
CO/N=C1\C(=O)N(CCCN2CCN(c3cc4c(cc3F)c(=O)c(C(=O)OCCCN3C(=O)/C(=N/OC)c5ccccc53)cn4C3CC3)CC2)c2ccccc21 | 32 (≈ 41.9 µM) | 128 (≈ 168 µM) | 128 (≈ 168 µM) | > 128 | 64 (≈ 83.8 µM) | 128 (≈ 168 µM) | 128 (≈ 168 µM) | > 128 | 4 (≈ 5.24 µM) | 4 (≈ 5.24 µM) | 64 (≈ 83.8 µM) | 32 (≈ 41.9 µM) | 64 (≈ 83.8 µM) | 128 (≈ 168 µM) | 32 (≈ 41.9 µM) | 64 (≈ 83.8 µM) | 64 (≈ 83.8 µM) | 128 (≈ 168 µM) | 64 (≈ 83.8 µM) | 32 (≈ 41.9 µM) | MIC90 (Proteus mirabilis): 64 µg/mL (≈ 83.8 µM); MIC90 [14]: 128 µg/mL (≈ 168 µM); MIC90 (Citrobacter freundii): 64 µg/mL (≈ 83.8 µM); MIC90 [15]: 12.5 µg/mL (≈ 16.4 µM); CC50 at 72 h [16]: 64 µg/mL (≈ 83.8 µM)
CCO/N=C1\C(=O)N(CCCN2CCN(c3cc4c(cc3F)c(=O)c(C(=O)O)cn4C3CC3)CC2)c2ccccc21 | 0.25 (≈ 0.445 µM) | 2 (≈ 3.56 µM) | 0.25 (≈ 0.445 µM) | 0.25 (≈ 0.445 µM) | 1 (≈ 1.78 µM) | 1 (≈ 1.78 µM) | 8 (≈ 14.2 µM) | 32 (≈ 57 µM) | ≤ 0.03 | ≤ 0.03 | 0.5 (≈ 0.89 µM) | 0.03 (≈ 0.0534 µM) | 1 (≈ 1.78 µM) | 1 (≈ 1.78 µM) | 0.06 (≈ 0.107 µM) | ≤ 0.03 | 0.125 (≈ 0.223 µM) | 0.03 (≈ 0.0534 µM) | ≤ 0.03 | ≤ 0.03 | MIC90 (Proteus mirabilis): ≤ 0.03 µg/mL; MIC90 [14]: 0.125 µg/mL (≈ 0.223 µM); MIC90 (Citrobacter freundii): ≤ 0.03 µg/mL; MIC90 [15]: 0.78 µg/mL (≈ 1.39 µM); CC50 at 72 h [16]: 64 µg/mL (≈ 114 µM)
